Converted amounts (≈) assume the structure as drawn.
How the values were obtained:
Conditions in all cases: read-out: LC50 (the source's name)
[1] = Cytotoxicity against mouse MS1 cells; assay type: cell-based
Procedure, shortened: (§1)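 In vitro cytotoxicity assay against the cell line named; values reported as IC50 in µg/mL.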

A549 = experiment: Cytotoxicity against human A549 cells; assay type: functional; procedure, shortened: as §1
PC-3 = experiment: Cytotoxicity against human PC3 cells; assay type: functional; procedure, shortened: as §1
[2] = Cytotoxicity against human H116 cells; assay type: functional; procedure, shortened: as §1
HT-29 = experiment: Cytotoxicity against human HT-29 cells; assay type: functional; procedure, shortened: as §1

## CC[C@H](CC[C@@H](C)[C@H]1CC[C@H]2C3=C(CC[C@]12C)[C@@]1(C)CC[C@H](O)C[C@@]12O[C@H]2[C@H]3O)C(C)C (relative stereo)
[1]
  CC50: 0.5 µg/mL (≈ 1.12 µM)
A549
  CC50: 1 µg/mL (≈ 2.25 µM)
PC-3
  CC50: 1 µg/mL (≈ 2.25 µM)
[2]
  CC50: 1 µg/mL (≈ 2.25 µM)
HT-29
  CC50: 1 µg/mL (≈ 2.25 µM)

## CC[C@H](CC[C@@H](C)[C@H]1CCC2=C3[C@H](O)[C@@H]4O[C@@]45C[C@@H](O)CC[C@]5(C)[C@H]3CC[C@@]21C)C(C)C
[1]
  CC50: 0.5 µg/mL (≈ 1.12 µM)
A549
  CC50: 5 µg/mL (≈ 11.2 µM)
PC-3
  CC50: 1 µg/mL (≈ 2.25 µM)
[2]
  CC50: 1 µg/mL (≈ 2.25 µM)
HT-29
  CC50: 1 µg/mL (≈ 2.25 µM)

— ChEMBL document CHEMBL1150614, “Novel cytotoxic oxygenated C29 sterols from the Colombian marine sponge Polymastia tenax” (J Nat Prod, 2002)
